Reference: paper PMC6726529 (Clinical cancer research : an official journal of the …, 2019)

Columns and labels:
lymphoma cell lines = assay: Synergy in cell viability assay by excess over bliss; format: cell-based; conditions: for synergy in combination with romidepsin: EZH2 inhibitor combined with romidepsin (Supplementary Fig S3)
[1] = prior work, combination therapy alisertib + romidepsin; cited from earlier work
SU-DHL-10 = assay: Cell viability assay, single agent IC50; format: cell-based; conditions: Homo sapiens, SU-DHL10, 72 h, read-out: in vitro IC50 of romidepsin in SU-DHL-10
[2] = mouse, in vivo; for median Cmax: ip
B-cell lymphomas = conditions: phase I clinical trial; cited from earlier work
H3K27 = H3K27 acetylation/methylation in HEK 293T cells; format: cell-based; conditions: single agent exposure
Method in brief: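 HEK293 cells were transfected in OPTI-MEM with a human HDAC2 shRNA or scramble plasmid using Lipofectamine 3000. They were puromycin-selected and monitored for GFP by flow cytometry and fluorescence microscopy until a stable line formed. The stable HDAC2-knockdown or scramble cells were then exposed to an EZH2 inhibitor test compound, and H3K27 methylation status was assessed.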

| SMILES | Cmax translated to molar concentration [2] [nM] | median Cmax [2] [ng/mL] | synergy in combination with romidepsin (lymphoma cell lines) | also measured |
| --- | --- | --- | --- | --- |
| Nc1ccc(-c2cccs2)cc1NC(=O)c1ccc2nc(N3CCNCC3)ccc2c1 [ACY957] | – | – | – | synergy in combination with GSK126 (EOB) (lymphoma cell lines; ACY957 combined with GSK126, 4 GC-DLBCL cell lines): synergistic |
| C/C=C1\NC(=O)[C@H]2CSSCC/C=C/[C@H](CC(=O)N[C@H](C(C)C)C(=O)N2)OC(=O)[C@H](C(C)C)NC1=O [romidepsin] | 180 | 98.24 ± 62.50 | – | intratumor levels after combination of alisertib and romidepsin [1]: below the level of detection; IC50 (SU-DHL-10): 2.59 nM |
| CCN(c1cc(C#CCN2CCOCC2)cc(C(=O)NCc2c(C)cc(C)[nH]c2=O)c1C)[C@H]1CC[C@H](N(C)CCOC)CC1 [EPZ011989] | – | – | demonstrated synergy | – |
| CCN(c1cc(-c2ccc(CN3CCOCC3)cc2)cc(C(=O)NCc2c(C)cc(C)[nH]c2=O)c1C)C1CCOCC1 [tazemetostat] | – | – | – | overall response rate (B-cell lymphomas): 38% |
| COc1cc(C)[nH]c(=O)c1CNC(=O)c1c(C)n([C@H](C)C2CCN(CC(F)(F)F)CC2)c2ccccc12 [CPI-1205] | – | – | demonstrated synergy | – |
| CC[C@H](C)n1cc(C)c2c(C(=O)NCc3c(C)cc(C)[nH]c3=O)cc(-c3ccc(N4CCNCC4)nc3)cc21 [GSK126] | 3150 | 1657.5 ± 413.6 | – | serum AUC0-last [2]: 2828.57 ng·h/mL; status of acetylation or methylation of H3K27 (H3K27): did not significantly change |
